Data published in ChEMBL document CHEMBL1129750, “Bicyclic N-hydroxyurea inhibitors of 5-lipoxygenase: pharmacodynamic, pharmacokinetic, and in vitro metabolic studies characterizing N-hydroxy-N-(2,3-dihydro-6-(phenylmethoxy)-3-benzofuranyl)urea” (J Med Chem, 1996).
pIC50: −log10 of the molar value. Activity calls are given as the source filed them. The rule behind the calls is not given here.

Key:
[1] = biological target: T1, Polyunsaturated fatty acid 5-lipoxygenase (Mus musculus) (UniProt P48999); experiment: Inhibition of leukotriene formation in A-23187-stimulated mouse whole blood using […] ex vivo, activity expressed as percent of control.; format: functional, tissue-based; design: scale not given: the % may be the effect or the level left
T1 sequence (whole entry): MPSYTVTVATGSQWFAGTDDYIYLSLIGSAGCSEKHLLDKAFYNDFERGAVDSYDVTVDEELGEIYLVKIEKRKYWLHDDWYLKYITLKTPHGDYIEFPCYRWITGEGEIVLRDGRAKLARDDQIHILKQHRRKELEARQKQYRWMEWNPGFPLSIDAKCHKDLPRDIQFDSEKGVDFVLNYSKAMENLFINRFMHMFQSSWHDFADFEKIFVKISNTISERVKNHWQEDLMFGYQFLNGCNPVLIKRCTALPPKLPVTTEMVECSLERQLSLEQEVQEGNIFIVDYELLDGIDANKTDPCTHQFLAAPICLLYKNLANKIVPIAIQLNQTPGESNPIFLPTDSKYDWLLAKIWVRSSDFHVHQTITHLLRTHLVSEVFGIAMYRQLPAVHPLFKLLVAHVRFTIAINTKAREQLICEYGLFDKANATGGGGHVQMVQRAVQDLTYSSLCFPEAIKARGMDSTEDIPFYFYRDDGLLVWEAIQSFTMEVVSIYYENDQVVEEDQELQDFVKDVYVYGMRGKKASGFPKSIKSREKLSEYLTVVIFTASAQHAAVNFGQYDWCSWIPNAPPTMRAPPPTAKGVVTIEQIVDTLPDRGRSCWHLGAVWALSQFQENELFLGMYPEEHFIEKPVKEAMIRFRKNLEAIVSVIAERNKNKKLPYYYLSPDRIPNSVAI

[2] = biological target: T2, Polyunsaturated fatty acid 5-lipoxygenase (Rattus norvegicus, UniProt P12527); experiment: Inhibitory activity against rat 5-lipoxygenase by using continuous oxygen consumption assay.
T2 sequence (P12527 whole entry): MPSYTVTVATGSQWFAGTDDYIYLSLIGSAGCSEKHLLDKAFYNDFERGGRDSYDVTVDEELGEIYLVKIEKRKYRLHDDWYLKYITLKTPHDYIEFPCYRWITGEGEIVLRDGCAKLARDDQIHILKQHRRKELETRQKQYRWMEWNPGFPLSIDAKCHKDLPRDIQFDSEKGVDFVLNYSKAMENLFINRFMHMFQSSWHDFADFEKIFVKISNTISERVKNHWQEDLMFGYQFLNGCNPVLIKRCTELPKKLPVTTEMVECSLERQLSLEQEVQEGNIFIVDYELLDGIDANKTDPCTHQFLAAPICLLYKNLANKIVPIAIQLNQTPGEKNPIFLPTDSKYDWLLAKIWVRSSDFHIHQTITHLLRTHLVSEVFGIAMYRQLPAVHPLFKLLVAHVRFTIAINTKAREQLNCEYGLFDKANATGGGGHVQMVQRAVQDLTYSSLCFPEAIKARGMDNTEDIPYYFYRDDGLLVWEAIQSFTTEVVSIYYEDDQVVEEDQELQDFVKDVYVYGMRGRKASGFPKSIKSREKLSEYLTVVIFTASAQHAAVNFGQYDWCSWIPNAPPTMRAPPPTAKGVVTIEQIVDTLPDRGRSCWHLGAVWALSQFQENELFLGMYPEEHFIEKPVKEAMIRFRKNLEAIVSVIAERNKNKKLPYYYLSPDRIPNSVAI
In short: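 Semipurified cytosolic 5-LO from rat basophilic leukemia (RBL-1) cells; continuous oxygen-electrode assay of oxygen consumption; IC50.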

[3] = organism: Mus musculus; experiment: Compound was tested to inhibit Leukotriene formation in A-23187-stimulated mouse whole blood using […] ex vivo, activity expressed as percent of control; NS=No Stastistical Significance; format: functional, organism-based
[4] = organism: Mus musculus; experiment: Compound was tested to inhibit Leukotriene formation in A-23187-stimulated mouse whole blood using […] ex vivo; format: functional
[5] = organism: Mus musculus; experiment: Glucuronidation rates in mouse liver microsomes; not detected; format: functional
In short: (§1)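 Liver microsomes (fresh male CD-1 mouse >10 weeks, or frozen human donor) at 0.25–1.0 mg/mL protein. Incubated with 2.5 mM substrate, 15 mM [14C]UDP-glucuronic acid, 10 mM MgCl2 and 2% BSA in 100 mM sodium phosphate pH 7.4, at 37 °C for 1–4 h. Stopped with 20% acetonitrile; glucuronide quantified by HPLC. Mean of duplicates.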

[6] = organism: Homo sapiens; experiment: Glucuronidation rates in human liver microsomes; format: functional; in short: as §1
[7] = Compound was administered intravenously in mouse to evaluate plasma clearance values; format: ADME, organism-based; conditions: iv, read-out: Clp
In short: (§2)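 Male CD-1 mice given 0.5 mg/kg IV by lateral tail vein over 5–10 s, in ethanol/propylene glycol 30:70 v/v; N = 3 per time point with terminal sampling under ether. Plasma HPLC, LOQ 0.05 μg/mL. Mean concentration per time point before noncompartmental analysis. Half-life from slope of log-concentration profile; CLp = dose/AUC.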

[8] = Compound was administered intravenously in monkey to evaluate plasma clearance values; format: ADME, organism-based; conditions: simiiformes, iv
In short: (§3)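 IV infusion over 15 min via saphenous (monkey) or cephalic (dog) vein catheter, 1–1.4 mg/kg in 7.5% (w/v) aqueous (2-hydroxypropyl)-β-cyclodextrin; male cynomolgus monkeys and beagle dogs, N = 3. Chilled plasma analysed by HPLC. Noncompartmental parameters were estimated per animal and then averaged. CLp = dose/AUC, with AUC by linear/log-linear trapezoidal rule.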

[9] = test system: Canis familiaris; experiment: Compound was administered intravenously in dog to evaluate plasma clearance values; format: ADME, organism-based, Canis lupus familiaris; conditions: in vivo, iv; in short: as §3
[10] = test system: Mus musculus; experiment: Maximum inhibition of LTB4 at dose 3 mg/kg in mouse; format: functional
[11] = test system: Mus musculus; experiment: Percentage inhibition of LTB4 after 6 hr at dose 3 mg/kg in mouse; NS=No Stastistical Significance; format: functional, organism-based; design: dose 3 mg/kg
[12] = organism: Mus musculus; experiment: Inhibition of Leukotriene formation in mouse adoptive peritoneal anaphylaxis assay ex vivo; format: functional
[13] = test system: Mus musculus; experiment: Compound was tested to inhibit Leukotriene formation in mouse sensitized with 1BD8 cells after 7 hr of compound administration, activity expressed as percent of control; format: functional; design: concentration or dose not given beside the values
[14] = test system: Mus musculus; experiment: Compound was administered intravenously in mouse to evaluate half life; ID= Iinsufficient data to calculate parameter.; format: ADME, organism-based; conditions: in vivo, iv; in short: as §2
[15] = Mus musculus, Blood, read-out: ED50

| Activity [1] [%] | pIC50 [2] | SMILES | also measured |
| --- | --- | --- | --- |
| 28 |  | NC(=O)N(O)C1CCCc2cc(OCc3ccccc3)ccc21 (single isomer, unassigned; (+)) |  |
|  | 6.22 | NC(=O)N(O)C1CCCc2cc(CCc3ccccc3)ccc21 (stereo unspecified) | Activity [3]: inactive |
|  | 6.00 | NC(=O)N(O)C1CCCc2ccc(OCc3ccccc3)cc21 (stereo unspecified) | Activity [3]: inactive |
| 0.9 |  | NC(=O)N(O)C1CCc2cc(OCc3ccccc3)ccc21 (stereo in doubt; (-)2a) |  |
| -73 | 5.57 | COc1ccc(COc2ccc3c(c2)OCC3N(O)C(N)=O)cc1 (stereo unspecified) | ED50 [4, 15]: 9.8 mg/kg |
|  |  | NC(=O)N(O)C1COc2cc(OCc3ccccc3)ccc21 (single isomer, unassigned; (+)) [listing 1 of 2 here] | Rate of formation [5]: inactive; Rate of formation (nM (mg of protein)-1) [6]: 2.5 |
| -52 | 5.52 | NC(=O)N(O)C1CCCc2cc(-c3ccccc3)ccc21 (stereo unspecified) |  |
| -56 | 5.48 | NC(=O)N(O)C1COc2cc(Oc3ccccc3)ccc21 (stereo unspecified) |  |
|  | 6.06 | NC(=O)N(O)C1CCc2cc(OCc3ccccc3)ccc21 (single isomer, unassigned; (+)) |  |
|  |  | NC(=O)N(O)C1COc2cc(OCc3ccccc3)ccc21 (single isomer, unassigned; (+)) [listing 2 of 2 here] | ED50 [4]: 0.9 mg/kg; clearance [7]: 8.6 mL/min; clearance ([8]; plasma, read-out: Clp): 6.1 mL/min; Clp [9]: 3.5 mL/min |
| -64 | 5.46 | NC(=O)N(O)C1COc2ccc(Oc3ccccc3)cc21 (stereo unspecified) | ED50 [4, 15]: 1.9 mg/kg; Max inhibition [10]: 67; inhibition [11]: inactive |
|  | 5.89 | NC(=O)N(O)C1CCn2c1cc1cc(Cl)ccc12 (stereo unspecified) |  |
| -85 |  | NC(=O)N(O)C1CCc2cc(OCc3ccccc3)ccc21 (stereo in doubt; 2a) [listing 1 of 2 here] |  |
|  | 6.11 | NC(=O)N(O)C1CCc2cc(OCc3ccccc3)ccc21 (stereo in doubt; 2a) [listing 2 of 2 here] | ED50 [4, 15]: 2.6 mg/kg; ED50 ([12]; Mus musculus): 4 mg/kg; Activity [13]: -31% |
| -26 |  | Cc1c2n(c3ccc(Oc4ccccc4)cc13)CCC2N(O)C(N)=O (stereo unspecified) |  |
|  |  | CCc1ccc2c(c1)cc1n2CCC1N(O)C(N)=O (stereo unspecified) | Activity [3]: inactive |
|  |  | NC(=O)N(O)C1COc2cc(OCc3ccccc3)ccc21 (single isomer, unassigned; (-)) | Clp ([8]; in vivo): 10.3 mL/min; Clp [9]: 10.9 mL/min; T1/2 [14]: Insufficient data |
| -57 | 6.08 | NC(=O)N(O)C1CCCc2c(Oc3ccccc3)cccc21 (stereo unspecified) |  |
| -100 |  | NC(=O)N(O)C1COc2cc(OCc3ccccc3)ccc21 (stereo in doubt; 1a) |  |
| -68 | 6.19 | NC(=O)N(O)C1CCn2c1cc1cc(OCc3ccccc3)ccc12 (stereo unspecified) | ED50 [4, 15]: 1.8 mg/kg; ED50 [12]: 1.8 mg/kg; Activity [13]: -8% |
|  | 6.30 | NC(=O)N(O)C1CCCc2cc(OCc3ccc4ccccc4c3)ccc21 (stereo unspecified) | Activity [3]: inactive |
